In the library only some 3.9% were active in any assay of this set; here they are far more common.
HSF1 inhib = HSF1 inhibition. NIH3T3-HGL HSE-luciferase, MG132-induced, luminescence 8 h; hits give low values. activity change, negative = inhibition, % at 7.5 µM (by protocol). hit rate 0.77% among 300,000;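 active = more than half of replicate wells show activity change below -50%, luminescence cut by over half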;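 note: luciferase reports HSF-1 transcriptional activity via heat shock element; 0% = median of DMSO wells and -100% = zero luminescence signal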
DNA FID counter-1 = displaces DNA intercalator in HCV helicase counter-screen; hit rate 0.17% among 290,000; inhibition, % at 7.9 µM; DNA fluorescent intercalator displacement, fluorescence; AID 1845;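 note: 0% = vehicle and 100% = reference compound; higher means more ethidium bromide displaced from hairpin DNA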
HCV NS3 hel inh = HCV NS3 helicase inhibition. NS3 helicase DNA unwinding, Cy5 molecular beacon fluorescence. inhibition, % at 10.9 µM. hit rate 0.56% among 290,000;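 active = inhibition above the mean of all tested compounds plus 3 SD, set per campaign, cut at about 35% in these data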;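 note: 0% = DMSO wells and 100% = thioflavine S control wells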
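Compound dosing – single dose, 10.9 µM nominal final, DMSO 0.8% final · System – NS3 helicase fragment of HCV · Buffer or medium – MOPS pH 6.5, MgCl2, DTT, Tween20, BSA · Signal – Cy5 beacon fluorescence read at start and 1 h · Also added – annealed dual-labelled DNA beacon duplex, ATP-started · Schedule – 1 h at 25 °C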
HSF1 activator = increases HSF-1 driven luciferase reporter signal; hit rate 1.7% among 300,000; NIH3T3-HGL HSF-1 luciferase reporter, MG132, 8 h; 100% = twice DMSO control signal; activation, % at 9 µM;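 active = mean replicate activation of at least 50% with a set share of replicates each reaching 50%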;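 note: 0% = median of the neutral control wells and 100% = twice that signal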
HCV core dimer = blocks dimerization of HCV core protein; TR-FRET GST/Flag-core106 dimerization, 1536-well; inhibition, % at 5 µM; hit rate 0.33% among 300,000;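 active = inhibition above the mean of all tested compounds plus 3 SD, set per screening campaign, cut at about 45% in these data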
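Assay system: GST-tagged and Flag-tagged HCV core protein residues 1-106 / Times: compound-protein-antibody incubation 4 h at 22.5 °C / Signal: time-resolved FRET, ex 340 nm, em 617 and 671 nm / Evaluation: % inhibition based on acceptor/donor emission ratio / Benchmarks: wells lacking GST-core106 and wells with excess unlabelled core106 / Repeats: singlicate, one well per compound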
HSP90 inh = HSP90 refolding inhibition in rabbit reticulocyte lysate; AID 1789; inhibition, % at 5.6 µM; hit rate 0.91% among 290,000; luciferase refolding luminescence, 3 h;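 active = inhibition above the screen-wide mean plus 3 SD, computed separately per campaign, cut at about 16% in these data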;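 note: 0% = DMSO wells and 100% = 60 µM geldanamycin wells; inhibitors lower the luminescence because luciferase stays unfolded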
NS3 helicase cf = HCV NS3 helicase inhibition, confirmation assay; shares compounds with HCV NS3 hel inh; NS3 helicase DNA unwinding, Cy5 molecular beacon fluorescence; inhibition, % at 10.9 µM; hit rate 31% among 1,600;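 active = inhibition above the mean of all tested compounds plus 3 SD, cutoff set per campaign, cut at about 36% in these data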
DNA FID counter-2 = displaces DNA intercalator in HCV helicase counter-screen | shares compounds with HCV NS3 hel inh | DNA fluorescent intercalator displacement, fluorescence | inhibition, % at 7.9 µM | hit rate 4% among 1,600 | AID 1945;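 note: 0% = vehicle and 100% = reference compound; higher means more displacement of ethidium bromide from the DNA hairpin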
An asterisk follows results filed as active; . = no result given. Cut-off read from the data, not from the text of the source, unless noted: active = inhibition above about 37%; inactive = the rest.

SMILES	HSF1 inhib	DNA FID counter-1	HCV NS3 hel inh	HSF1 activator	HCV core dimer	HSP90 inh	NS3 helicase cf	DNA FID counter-2
O=C(NC(Cc1ccccc1)C(=O)O)C1CCN(S(=O)(=O)c2cccc(C(F)(F)F)c2)CC1 (stereo unspecified)	6	-21	4	18	-1	0	.	.
CCCCC(NC(=O)Cc1c(C)c2cc3c4c(oc3cc2oc1=O)CCCC4)C(=O)O (stereo unspecified)	-7	-10	40*	3	5	-4	51*	-12
CCOc1ccc(NC(=O)CSc2nc(-c3cccs3)cc(C(F)(F)F)n2)c([N+](=O)[O-])c1	-13	0	2	-16	0	0	.	.
O=C(O)CSc1cc(NS(=O)(=O)c2ccc(Cl)cc2)c2ccccc2c1O	3	-4	43*	16	-12	14	50*	45*
C#CCSc1nnc(-c2ccc(O)cc2)o1	17	-3	0	27	2	2	.	.
COC/C=C/C1=CC2=CC(=O)C(C)(OC(=O)c3cnc4ccccc4n3)C(=O)C2=CN1C1CCCCC1 (stereo unspecified)	3	-21	38*	-15	25	-3	10	-13
Cc1ccc2c(c1)C1CN(C)CCC1N2C(=O)c1ccccc1NS(=O)(=O)c1cccc(C(F)(F)F)c1 (stereo unspecified)	1	24	-68	-3	3	-4	.	.
COCCNC(=O)c1c[nH]n2c(=O)cc(C3CCN(C(=O)OC(C)(C)C)CC3)nc12	-3	-58	41*	8	-14	-1	-8	-27
COC(=O)[C@@H](Cc1ccccc1)NC(=O)NCCc1ccc(OC)c(OC)c1	-3	-22	5	-6	6	2	.	.
CCc1ccc(NC(=O)Cc2c(C(=O)O)n(C)c3ccccc23)cc1	-13	-34	37*	-3	8	3	52*	-25
C[n+]1ccc(CC2C(=[N+]([O-])[O-])C=Nc3ncnn32)cc1 (stereo unspecified)	.	20	4	.	.	-6	.	.
Cc1ccc(N=C2NC(=O)/C(=C\c3ccco3)S2)cc1	13	-13	40*	16	11	1	-4	-3
CCc1cc2cc(C)ccc2nc1SCC(=O)NC1CCCC1	-1	-38	55*	10	1	3	1	-14
O=[N+]([O-])c1c(Nc2ccccc2O)cc(Cl)c2nonc12	150	4	38*	207*	.	3	-23	17
Cc1cc(NC(=O)COC(=O)C2CC(=O)N(c3ccccc3)C2)no1 (stereo unspecified)	-2	-8	9	-18	-2	-5	.	.
O=C(c1cnn2c(C(F)(F)F)cc(-c3cccs3)nc12)N1CCN(C(c2ccccc2)c2ccccc2)CC1	-8	-1	-4	-8	42	-2	.	.
Nc1c(C(=O)Nc2ccccc2)sc2nc3c(c(-c4ccco4)c12)CCC3	-2	-10	41*	2	15	1	-10	-16
Cc1cc2nc(=O)c(/C=C3\C=Nc4ccccc43)c(N)n2o1	0	-5	43*	5	-2	0	-4	16
CNC(=O)c1cc(C(=O)c2c(Cl)cccc2Cl)c[nH]1	5	-7	0	-5	2	4	.	.
CC(Cc1ccccc1)C(=O)Nc1ccc(Br)cc1 (stereo unspecified)	12	-5	-14	6	-6	3	.	.
CC(C)NC(=O)c1c(O)c2cccc3c2n(c1=O)CCC3	-6	-13	-6	2	-9	2	.	.
O=C1C(=O)N(Cc2ccncc2)C(c2cccc(O)c2)/C1=C(\O)c1ccc2c(c1)OCCO2 (stereo unspecified)	-4	-20	41*	8	-12	-1	-9	12
Cc1c(C(=O)O)nn(-c2cccc(C(F)(F)F)c2)c(=O)c1C#N	0	4	7	19	3	1	.	.
CCOC(=O)CN1C(=O)S/C(=C/c2ccc(OCc3ccc(C(=O)O)cc3)cc2)C1=O	2	-23	42*	15	8	-2	32	-8
COc1ccc(NS(=O)(=O)c2cccc(C(=O)NNC(=O)NCCCl)c2)cc1	-3	4	69*	-9	-3	1	-14	-6
